Source: PubChem BioAssay (several laboratories)
This is one part of a sample in which hits are shown more often than they occur.
UPR XBP1 act: activators of adaptive arm of unfolded protein response (XBP1); CHO-XBP1 luciferase reporter, IRE1-XBP1 UPR activation, luminescence; percent of tunicamycin response, DMSO as zero; activation, % at 20 µM; actives 0.33% (n = 330,000);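 active = versus positive control, 20 µM dose yields 30% or more activation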
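Material: IRE1-XBP1 luciferase reporter CHO line / Quantity: one thousand reporter cells per well / Buffer or medium: F12 with 10% serum / Compound: 20 µM single concentration, DMSO 1% / Times: 6 h treatment, 37 °C / Detection: Steady-Glo luciferase glow luminescence, 10 min after reagent addition / Benchmarks: tunicamycin high, DMSO low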
UPR CHOP act: apoptotic UPR (CHOP) activation; CHO-CHOP luciferase reporter, luminescence; percent of tunicamycin response over DMSO baseline; actives 0.34% (n = 330,000); activation, % at 10 µM;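 active = at 10 µM dose, activation of 40% or more, normalized to positive control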
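Material: CHO-CHOP cells, stable luciferase reporter of PERK-eIF2a-CHOP signalling; quantity: 500 reporter cells seeded per well; buffer or medium: F12 medium containing 10% fetal bovine serum; compound: one dose, 10 µM in 0.5% DMSO; incubation: 6 h compound treatment, 37 °C; measured by: Steady-Glo luciferase luminescence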
GAA850 FXN act: frataxin GAA850 promoter activation; activation, % at 6 µM; HEK293 lucGAA850 FXN promoter luciferase reporter, 24 h; percent of 10 µM SAHA response; AID 540364; actives 0.56% (n = 360,000);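 active = activation above the average of all compounds screened plus 3 SD, cutoff fixed separately per campaign, cut at about 7.5% in these data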
CHOP inh: blocks CHOP induction under ER stress | CHO-K1 CHOP-promoter luciferase, tunicamycin-induced, 15-18 h | inhibition, % at 10 µM | actives 3.8% (n = 220,000) | AID 2732;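 active = compounds that reduced the stress-induced luciferase reporter signal by more than about 70% of percent inhibition, limit read from the data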
CHOP confirm: confirmation of CHOP induction inhibitors; shares compounds with CHOP inh; CHO-CHOP promoter luciferase reporter, tunicamycin-induced, luminescence; inhibition, % at 10 µM; actives 45% (n = 2,100);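 active = mean of three repeat readings of reporter signal inhibition above a set limit, cut at about 70% in these data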
Hits are given with their value.

Results for CCOc1cccc(CN2CCN(c3cccc(C(F)(F)F)c3)CC2)c1O ?
UPR XBP1 act: inactive; UPR CHOP act: inactive; GAA850 FXN act: inactive; CHOP inh: 100.2; CHOP confirm: 78.7

What do the screens show for `CCCCCCCCNC(C)C(O)c1ccc(SC(C)C)cc1` (configuration not stated)?
UPR XBP1 act: inactive; UPR CHOP act: inactive; GAA850 FXN act: inactive; CHOP inh: 108.5; CHOP confirm: 128.4

Results for O=C(CSC1=NS(=O)(=O)c2ccccc21)Nc1ccccc1 ?
UPR XBP1 act: inactive; UPR CHOP act: inactive; GAA850 FXN act: inactive; CHOP inh: 106.3; CHOP confirm: inactive

How did COc1ccc(/C=C2/C(=O)ON=C2C)cc1Br do in these assays?
UPR XBP1 act: inactive; UPR CHOP act: inactive; GAA850 FXN act: inactive

How did Cc1cccc(OCC(=O)N/N=C\C=C\c2ccc3c(c2)OCO3)c1C do in these assays?
UPR XBP1 act: inactive; UPR CHOP act: inactive; GAA850 FXN act: inactive; CHOP inh: 97.8; CHOP confirm: 95.0

Results for CN(C)S(=O)(=O)c1cccc(NC(=S)N/N=C/c2cccc(O)c2)c1 ?
UPR XBP1 act: inactive; UPR CHOP act: inactive; GAA850 FXN act: inactive; CHOP inh: inactive

What do the screens show for `C[C@H](CO)N1C[C@H](C)[C@H](CN(C)Cc2ccncc2)Oc2ncc(Br)cc2C1=O`?
GAA850 FXN act: inactive

Results for FC(F)(F)c1cccc(NC(=S)Nc2ccc(Cl)cc2Cl)c1 ?
UPR XBP1 act: inactive; UPR CHOP act: inactive; GAA850 FXN act: inactive; CHOP inh: 105.2; CHOP confirm: 100.7

What do the screens show for `Cc1ccccc1N(CC(=O)NC1CCCC1)C(=O)c1oc(C(C)(C)C)cc1C`?
UPR XBP1 act: inactive; UPR CHOP act: inactive; GAA850 FXN act: inactive; CHOP inh: inactive

How did N#CCSc1ccccc1NC(=O)COC(=O)C1CCN(C(=O)c2ccc(Cl)cc2)CC1 do in these assays?
GAA850 FXN act: inactive

How did CCOc1cc(NC(=S)NCC(C)C)c(OCC)cc1NC(=O)c1cccs1 do in these assays?
UPR XBP1 act: inactive; UPR CHOP act: inactive; GAA850 FXN act: inactive; CHOP inh: 99.6; CHOP confirm: 100.0

What do the screens show for `O=S(=O)(NCC(Nc1ccccc1)c1ccccc1)c1ccc(Cl)cc1` (configuration not stated)?
UPR XBP1 act: inactive; UPR CHOP act: inactive; GAA850 FXN act: inactive; CHOP inh: 101.6; CHOP confirm: inactive

What do the screens show for `Cc1ccc(NC(=C(C#N)C#N)c2ccccc2)cc1`?
GAA850 FXN act: inactive

What do the screens show for `Clc1ccccc1CNCc1ccc2c(c1)OCO2`?
GAA850 FXN act: inactive

How did C[C@@H]1CCCCO[C@@H](CN(C)CC2CC2)[C@@H](C)CN([C@H](C)CO)C(=O)c2cc(N(C)C)ccc2O1 do in these assays?
GAA850 FXN act: inactive

What do the screens show for `Cc1ccc(/C=C2\SC(=S)N(CCCC(=O)Nc3ccc(O)cc3)C2=O)cc1`?
UPR XBP1 act: inactive; UPR CHOP act: inactive; GAA850 FXN act: inactive; CHOP inh: 99.7; CHOP confirm: 113.6

What do the screens show for `C=CCOC(=O)C1=C(C)NC(SCC(=O)Nc2ccccc2)=C(C#N)C1c1ccco1` (configuration not stated)?
UPR XBP1 act: inactive; UPR CHOP act: inactive; GAA850 FXN act: inactive; CHOP inh: 103.8; CHOP confirm: 115.9

What do the screens show for `O=C(COc1ccccc1)Nc1sc2c(c1C(=O)NCc1cccnc1)CCCC2`?
UPR XBP1 act: inactive; UPR CHOP act: inactive; GAA850 FXN act: inactive; CHOP inh: 97.7; CHOP confirm: inactive

Results for CCCC(=O)Nc1cccc(-c2nc3cc(C)c(C)cc3o2)c1 ?
UPR XBP1 act: inactive; UPR CHOP act: inactive; GAA850 FXN act: inactive; CHOP inh: 105; CHOP confirm: inactive

What do the screens show for `Clc1ccc(Cn2cc(/C=N/n3cnnc3)c3ccccc32)c(Cl)c1`?
UPR XBP1 act: inactive; UPR CHOP act: inactive; GAA850 FXN act: inactive; CHOP inh: 108; CHOP confirm: inactive

Results for COc1cc(-c2cnc3c(NC(C)=O)cc(-c4ccc(N5CCN(C)CC5)cc4)cn23)cc(OC)c1OC ?
GAA850 FXN act: inactive

How did Cc1c(C(=O)OC/C(O)=C(\C#N)c2nc3ccccc3[nH]2)oc2ccc(Br)cc12 do in these assays?
UPR XBP1 act: inactive; UPR CHOP act: inactive; GAA850 FXN act: inactive; CHOP inh: 103; CHOP confirm: inactive

How did O=c1cc(NS(=O)(=O)c2ccccc2)nc(SCc2ccccc2Cl)[nH]1 do in these assays?
UPR XBP1 act: inactive; UPR CHOP act: inactive; GAA850 FXN act: inactive; CHOP inh: inactive

Results for CCNC(=O)C1(C)CCN(C(=O)c2ccc3snnc3c2)C1 (configuration not stated) ?
GAA850 FXN act: inactive

What do the screens show for `CC1(C(=O)NCCC(F)(F)F)Cc2c(-c3ccccc3)ccnc2O1` (configuration not stated)?
GAA850 FXN act: inactive

What do the screens show for `O=C1C=CC(=O)N1c1ccc(OC(F)F)cc1`?
GAA850 FXN act: inactive; CHOP inh: 107; CHOP confirm: inactive

Results for FC(F)(F)c1cccc(NC(=S)NCC2COc3ccccc3O2)c1 (configuration not stated) ?
UPR XBP1 act: inactive; UPR CHOP act: inactive; GAA850 FXN act: inactive; CHOP inh: 103.4; CHOP confirm: inactive

What do the screens show for `c1ccc2c(c1)nnn1c3ccccc3nc21`?
UPR XBP1 act: inactive; UPR CHOP act: inactive; CHOP inh: inactive

What do the screens show for `O=C(CCCc1ccccc1)NC1CCSC1=O` (configuration not stated)?
UPR XBP1 act: inactive; UPR CHOP act: inactive; GAA850 FXN act: inactive; CHOP inh: inactive

What do the screens show for `CCNC(=O)C1CCCN(Cc2cc(C(F)(F)F)ccc2Cl)CC1` (configuration not stated)?
GAA850 FXN act: inactive

What do the screens show for `CCOc1ccc(OCC)c(NC(=O)CSc2nc3cccnc3n2C)c1`?
UPR XBP1 act: inactive; UPR CHOP act: inactive; GAA850 FXN act: inactive; CHOP inh: inactive

Results for Cc1ccc(Nc2nc(Cl)c(C=O)s2)cc1Cl ?
UPR XBP1 act: inactive; UPR CHOP act: inactive; GAA850 FXN act: inactive; CHOP inh: 96.1; CHOP confirm: inactive

What do the screens show for `Cc1cc(N/N=C/c2cccc([N+](=O)[O-])c2)nc(-n2nc(C)cc2C)n1`?
UPR XBP1 act: inactive; UPR CHOP act: inactive; GAA850 FXN act: inactive; CHOP inh: inactive

How did CC(C)(C)c1ccc(C(=O)NC(=S)NNC(=O)c2cccs2)cc1 do in these assays?
GAA850 FXN act: inactive; CHOP inh: 107.4; CHOP confirm: 133.7

Results for Cc1ccc(NC(=O)c2nnn(CC(=O)Nc3ccc4c(c3)OCO4)c2N)cc1C ?
UPR XBP1 act: inactive; UPR CHOP act: inactive; GAA850 FXN act: inactive

What do the screens show for `O=C(COc1ccccc1Cl)NCc1ccco1`?
UPR XBP1 act: inactive; UPR CHOP act: inactive; GAA850 FXN act: inactive; CHOP inh: inactive
